# Experimental data collected from several papers.
# Protocols differ between the studies behind these lines.
# Target: LIM domain kinase 1 (LIMK1, Homo sapiens, UniProt P53667)
SMILES,effect on,technique,tested at,remaining binding [%]
FC(F)(F)Oc1cccc(-c2cnc3ccc(-c4ccncc4)nn23)c1,cell-free assay,competition with immobilised ligand,5 µM,81
CC(=O)N1CCC(c2ccc(C(=O)NC(=N)N)cc2C(F)(F)F)CC1,cell-free assay,competition with immobilised ligand,1 µM,100
COc1cnc(Nc2cccc(S(N)(=O)=O)c2)nc1N1CCN(c2ccccc2)CC1,binding,competition with immobilised ligand,1 µM,100
CCN1CCN(Cc2ccc(C(=O)Nc3ccc(C)c(Oc4ccc5c(c4)CC(=O)N5)c3)cc2C(F)(F)F)CC1,binding,competition with immobilised ligand,1 µM,100
C=CC(=O)N1CCC(C(=O)NCC(=O)N2CCN(c3nc(-c4cnc(N)nc4C(F)F)nc(N4CCOCC4)n3)CC2)CC1,binding,competition with immobilised ligand,1 µM,100
CN(CCCC(F)(F)F)c1nccc(-c2cnn3ncccc23)n1,binding,,1 µM,86
O=C(NCCCN1CCOCC1)c1ccc(Nc2nccc(-c3cc4ccccc4s3)n2)cc1,binding,competition with immobilised ligand,1 µM,53
Cc1cc(NC(=O)c2cccc(S(F)(F)(F)(F)F)c2)cc(-n2ccn3nc(-c4cccnc4)cc23)c1,cell-free assay,competition with immobilised ligand,1 µM,100
O=C(c1ccc(Nc2nccc(-c3cc4ccccc4s3)n2)cc1)N1CCC(N2CCCC2)CC1,binding,competition with immobilised ligand,1 µM,20
COc1cc(-c2cn(C3CCc4c(F)cccc4N(CC(F)(F)F)C3=O)nn2)ccc1-n1cnc(C)c1 (stereo not drawn),cell-free assay,competition with immobilised ligand,1 µM,100
C[C@H]1CCN(c2nccc(-c3cnn4ncccc34)n2)C1,binding,,1 µM,91
O=C(NCc1ncc(C(F)(F)F)cc1Cl)c1ccc2c(c1)C1(CCS(=O)(=O)CC1)[C@@H](C1CC1)N2S(=O)(=O)c1ccc(F)cc1,cell-free assay,competition with immobilised ligand,1 µM,91
O=C(NCC1CCOCC1)c1n[nH]cc1NC(=O)c1c(F)cccc1F,binding,competition with immobilised ligand,1 µM,100
CS(=O)(=O)N1CCCC(NC(=O)[C@H](CCC2CCCCC2)NC(=O)c2ccc(CNC(=O)c3cnc4ccccn34)cc2)C1 (stereo partly drawn),cell-free assay,competition with immobilised ligand,0.1 µM,75
CC1CCCN1c1nccc(-c2cnn3ncccc23)n1 (stereo not drawn),binding,,1 µM,100
CNC(=O)[C@@H]1CC[C@@H](n2c(-c3ccc4cnccc4c3)nc3ccc(C(=O)NCc4cccc(C(N)=O)c4)cc32)C1,binding,competition with immobilised ligand,1 µM,100
CNCc1ccccc1-c1csc([C@@H](C)Nc2nc(C)nc3cc(OC)c(OC)cc23)c1,cell-free assay,competition with immobilised ligand,1 µM,99
N[C@@H]1CCN(c2nccc(-c3cnn4ncccc34)n2)C1,binding,,1 µM,73
c1cncc(-c2cccc(Nc3nccc(NC4CCCCC4)n3)c2)c1,binding,competition with immobilised ligand,10 µM,56
F[C@@H]1CCN(c2nccc(-c3cnn4ncccc34)n2)C1,binding,,1 µM,89
O=C(c1ccc(Nc2ncc(Cl)c(-c3cc4ccccc4s3)n2)cc1)N1CCC(N2CCCC2)CC1,binding,competition with immobilised ligand,1 µM,53
